The text below walks through data of ChEMBL document CHEMBL3045564, “Synthesis of photosynthesis-inhibiting nostoclide analogues” (J Agric Food Chem, 2008).

For assay [1], the system named is Spinacia oleracea. As to the kind of experiment: Inhibition of photosynthesis in isolated Spinacia oleracea (spinach) chloroplasts assessed as reduction in light-driven ferricyanide reduction at 5 uM. In kind it is functional. The essentials:
(§1)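 Thylakoid membranes from market spinach leaves, homogenized in ice-cold Tricine-NaOH pH 8.0 with NaCl, MgCl2 and 0.4 M sucrose. Osmotically swollen, kept on ice in the dark. Portions with 20 μg chlorophyll incubated at 24 °C with 1 mM K3Fe(CN)6. Run under saturating light (800 μmol m⁻² s⁻¹), A420 read every 30 s for 10 min. Triplicate; percent inhibition versus untreated controls.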

The subject of assay [2] is Spinacia oleracea. As to the kind of experiment: Inhibition of photosynthesis in isolated Spinacia oleracea (spinach) chloroplasts assessed as reduction in light-driven ferricyanide reduction at 10 uM. It counts as functional. The essentials: as §1

Molecules are shown by their SMILES. The source made the active and inactive calls. No cut-off for these calls is given here.

Usually inhibition stands for the drop in the measured response relative to a control, in per cent. Consider `COc1cc(OC)c(/C=C2\C=C(Cc3ccccc3)C(=O)O2)c(OC)c1`, for which the values for the inhibition in the assay with Spinacia oleracea [1] and in the assay with Spinacia oleracea [2] were 25.2% and 43.6%, respectively.

For `COc1ccc(/C=C2/C=C(Cc3ccccc3)C(=O)O2)cc1O`, the inhibition result in the assay with Spinacia oleracea [1] and with Spinacia oleracea [2] was “inactive” in each case.

In the case of `O=C1O/C(=C\c2cccc([N+](=O)[O-])c2)C=C1Cc1ccccc1`, the inhibition in the assay on Spinacia oleracea [1] was 30%; with Spinacia oleracea [2] it was 39.5%.

With `Cc1ccc(/C=C2/C=C(Cc3ccccc3)C(=O)O2)cc1`, the inhibition entry with Spinacia oleracea [1] was “inactive”. The inhibition in the assay with Spinacia oleracea [2] came to 8%.

For `N#Cc1ccc(/C=C2/C=C(Cc3ccccc3)C(=O)O2)cc1`, the inhibition result in the assay on Spinacia oleracea [1] and with Spinacia oleracea [2] was “inactive” throughout.

In the case of `CN(C)c1cccc(/C=C2/C=C(Cc3ccccc3)C(=O)O2)c1`, the inhibition is 10.9% with Spinacia oleracea [1] and 38.6% in the assay with Spinacia oleracea [2].

For `O=C1O/C(=C\c2ccc(Cl)cc2)C=C1Cc1ccccc1`, the inhibition result in the assay with Spinacia oleracea [1] is “inactive”. The inhibition with Spinacia oleracea [2] came to 5.8%.

As for `O=C1O/C(=C\c2ccccc2Cl)C=C1Cc1ccccc1`, the inhibition in the assay on Spinacia oleracea [1] is 19.4%; in the assay with Spinacia oleracea [2], 30.8%.

In the case of `O=C1O/C(=C\c2cccc(Cl)c2)C=C1Cc1ccccc1`, the inhibition was 5.8% in the assay with Spinacia oleracea [1] and 20.3% in the assay on Spinacia oleracea [2].

Take `O=C1O/C(=C\c2ccccc2C(F)(F)F)C=C1Cc1ccccc1`: the inhibition is 23.3% in the assay with Spinacia oleracea [1] and 44.9% in the assay with Spinacia oleracea [2].

Consider `O=C1O/C(=C\c2cccc(F)c2)C=C1Cc1ccccc1`, for which the results for the inhibition in the assay on Spinacia oleracea [1] and in the assay with Spinacia oleracea [2] were 9.5% and 28.8%, respectively.

Turning to `O=C1O/C(=C\c2ccccc2)C=C1Cc1ccccc1`, the inhibition in the assay with Spinacia oleracea [1] stood at 12.7%; in the assay on Spinacia oleracea [2], 29.2%.

`O=C1O/C(=C\c2ccc(C(F)(F)F)cc2)C=C1Cc1ccccc1`: the inhibition in the assay with Spinacia oleracea [1] is 34%; in the assay on Spinacia oleracea [2] it was 55.5%.

Take `CN(C)c1ccc(/C=C2/C=C(Cc3ccccc3)C(=O)O2)c(Cl)c1`: the results for the inhibition in the assay on Spinacia oleracea [1] and in the assay on Spinacia oleracea [2] were 13.8% and 25.4%, respectively.

Take `Cc1cccc(/C=C2/C=C(Cc3ccccc3)C(=O)O2)c1`: the inhibition in the assay with Spinacia oleracea [1] stood at 8%; in the assay with Spinacia oleracea [2] it was 16.7%.

For `O=C1O/C(=C\c2ccc(F)cc2)C=C1Cc1ccccc1`, the inhibition came to 9.2% in the assay on Spinacia oleracea [1] and 25.6% in the assay on Spinacia oleracea [2].

With `O=C1O/C(=C\c2c(F)c(F)c(F)c(F)c2F)C=C1Cc1ccccc1`, the inhibition result with Spinacia oleracea [1] was “inactive”. In addition, the inhibition in the assay with Spinacia oleracea [2] is 6.6%.

Turning to `O=C1O/C(=C\c2ccc(-c3ccccc3)cc2)C=C1Cc1ccccc1`, the inhibition result in the assay with Spinacia oleracea [1] and in the assay on Spinacia oleracea [2] was “inactive” each time.

For `CN(C)C(=O)Nc1ccc(Cl)c(Cl)c1`, the results for the inhibition in the assay on Spinacia oleracea [1] and with Spinacia oleracea [2] were 93.2% and 95.1%, respectively.

Turning to `CN(C)c1ccc(/C=C2/C=C(Cc3ccccc3)C(=O)O2)cc1`, the values for the inhibition in the assay with Spinacia oleracea [1] and in the assay on Spinacia oleracea [2] were 5.7% and 7.1%, respectively.

Regarding `COc1ccc(/C=C2/C=C(Cc3ccccc3)C(=O)O2)cc1`, the inhibition turned out to be 8.5% in the assay on Spinacia oleracea [1] and 15% with Spinacia oleracea [2].

For `COc1ccc(OC)c(/C=C2/C=C(Cc3ccccc3)C(=O)O2)c1`, the inhibition came out at 30.3% with Spinacia oleracea [1] and 43.5% in the assay with Spinacia oleracea [2].

Regarding `O=C1O/C(=C\c2ccc(Br)cc2)C=C1Cc1ccccc1`, the inhibition entry in the assay with Spinacia oleracea [1] and in the assay with Spinacia oleracea [2] was “inactive” throughout.

For the molecule `O=C1O/C(=C\c2ccc([N+](=O)[O-])cc2)C=C1Cc1ccccc1`, the values for the inhibition with Spinacia oleracea [1] and in the assay on Spinacia oleracea [2] were 49.8% and 57.8%, respectively.

For `O=C1O/C(=C\c2ccccc2Br)C=C1Cc1ccccc1`, the inhibition result with Spinacia oleracea [1] is “inactive”. For the same molecule, the inhibition in the assay with Spinacia oleracea [2] worked out at 21.8%.

Turning to `Cc1ccccc1/C=C1/C=C(Cc2ccccc2)C(=O)O1`, the inhibition with Spinacia oleracea [1] amounted to 16.7%; with Spinacia oleracea [2], 26%.

`N#Cc1cccc(/C=C2/C=C(Cc3ccccc3)C(=O)O2)c1`: the inhibition result with Spinacia oleracea [1] and in the assay on Spinacia oleracea [2] was “inactive” throughout.

With `O=C1O/C(=C\c2ccc(O)cc2)C=C1Cc1ccccc1`, the inhibition result with Spinacia oleracea [1] is “inactive”. In the assay on Spinacia oleracea [2], the inhibition stood at 6.5%.

As to `O=C1O/C(=C\c2cccc(C(F)(F)F)c2)C=C1Cc1ccccc1`, the inhibition in the assay with Spinacia oleracea [1] is 27.3%; with Spinacia oleracea [2] it was 49.9%.

Regarding `O=C1O/C(=C\c2ccccc2O)C=C1Cc1ccccc1`, the inhibition entry with Spinacia oleracea [1] and in the assay on Spinacia oleracea [2] was “inactive” in each case.

For the molecule `O=C1O/C(=C\c2ccccc2F)C=C1Cc1ccccc1`, the inhibition in the assay on Spinacia oleracea [1] was determined as 24.5%; with Spinacia oleracea [2], 49.5%.

On to `O=C1O/C(=C\c2cccc(O)c2)C=C1Cc1ccccc1`, for which the inhibition result in the assay with Spinacia oleracea [1] was “inactive”. In addition, the inhibition in the assay on Spinacia oleracea [2] was determined as 6.9%.

As to `CCc1ccc(/C=C2/C=C(Cc3ccccc3)C(=O)O2)cc1`, the inhibition was found to be 40.6% in the assay with Spinacia oleracea [1] and 50.7% in the assay with Spinacia oleracea [2].

Turning to `O=C1O/C(=C\c2cccc(Br)c2)C=C1Cc1ccccc1`, the inhibition is 13.8% in the assay with Spinacia oleracea [1] and 22.6% in the assay with Spinacia oleracea [2].
